ChEMBL document CHEMBL3853279, “Tadehaginosides A-J, Phenylpropanoid Glucosides from Tadehagi triquetrum, Enhance Glucose Uptake via the Upregulation of PPARγ and GLUT-4 in C2C12 Myotubes” (J Nat Prod, 2016)
Calls of active or inactive are those of the source. The calls are words filed in the database; no cut-off is given here.

Legend:
[1] = biological target: T1, Peroxisome proliferator-activated receptor gamma (Mus musculus) (UniProt P37238); experiment: Transactivation of PPARgamma in mouse C2C12 cells assessed as increase in GLUT-4 mediated 2-NBDG uptake at 10 uM after 6 hrs by fluorescence assay; assay type: cell-based
T1 sequence (whole entry): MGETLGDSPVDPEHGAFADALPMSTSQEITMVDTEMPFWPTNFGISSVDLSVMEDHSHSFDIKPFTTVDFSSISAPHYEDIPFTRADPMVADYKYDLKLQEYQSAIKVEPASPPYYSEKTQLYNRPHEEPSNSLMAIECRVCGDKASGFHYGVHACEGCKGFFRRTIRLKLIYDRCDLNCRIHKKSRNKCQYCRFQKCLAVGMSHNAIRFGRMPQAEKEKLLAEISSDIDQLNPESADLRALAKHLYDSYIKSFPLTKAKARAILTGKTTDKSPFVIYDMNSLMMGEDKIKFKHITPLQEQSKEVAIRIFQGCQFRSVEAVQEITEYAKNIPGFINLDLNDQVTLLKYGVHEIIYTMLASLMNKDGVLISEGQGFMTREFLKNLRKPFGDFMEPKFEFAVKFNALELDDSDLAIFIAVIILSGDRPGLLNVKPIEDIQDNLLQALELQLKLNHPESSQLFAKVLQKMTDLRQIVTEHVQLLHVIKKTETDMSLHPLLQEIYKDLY
How it was run: (§1)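 Uptake was run in C2C12 myotubes (4 days in DMEM/1% FBS) kept in serum-free DMEM. 2-NBDG 10 μM and compound (DMSO solution) were added together for the stated time. Medium was then discarded, and cells were washed twice with PBS and scraped in ice-cold PBS. Cell-associated 2-NBDG was read by fluorescence at Ex/Em 475/550 nm, under basal or insulin-stimulated conditions.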

[2] = biological target: T1, Peroxisome proliferator-activated receptor gamma (Mus musculus); experiment: Transactivation of PPARgamma in mouse C2C12 cells assessed as increase in GLUT-4 levels in at 1 to 10 uM after 6 hrs by ELISA; assay type: cell-based
How it was run: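 Myotubes were differentiated from C2C12 myoblasts over 4 days in DMEM plus 1% FBS, then treated 6 h in serum-free DMEM at 1 and 10 μM, with rosiglitazone 10 μM as reference. Cells were PBS-washed and lysed, and lysates were spun 20 min at 13000g, 4 °C. GLUT-4 in the supernatant was quantified by mouse GLUT-4 ELISA.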

[3] = biological target: T1, Peroxisome proliferator-activated receptor gamma (Mus musculus); experiment: Transactivation of PPARgamma in mouse C2C12 cells assessed as increase in GLUT-4 mediated 2-NBDG uptake at 4 hrs by fluorescence assay; assay type: cell-based; how it was run: as §1
[4] = biological target: T1, Peroxisome proliferator-activated receptor gamma (Mus musculus); experiment: Transactivation of PPARgamma in mouse C2C12 cells assessed as increase in GLUT-4 mediated insulin-induced 2-NBDG uptake at 4 hrs by fluorescence assay; assay type: cell-based; how it was run: as §1
[5] = biological target: T1, Peroxisome proliferator-activated receptor gamma (Mus musculus); experiment: Transactivation of PPARgamma in mouse C2C12 cells assessed as increase in GLUT-4 mediated 2-NBDG uptake at 5 to 20 uM at 4 hrs by fluorescence assay; assay type: cell-based; how it was run: as §1
[6] = biological target: T1, Peroxisome proliferator-activated receptor gamma (Mus musculus); experiment: Transactivation of PPARgamma in mouse C2C12 cells at 1 to 10 uM after 24 hrs by DR-1 luciferase reporter gene assay; assay type: cell-based
How it was run: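 C2C12 myotubes were transiently co-transfected with a DR-1 luciferase reporter and a PPARγ expression vector. Six hours after transfection, the medium was replaced with fresh medium containing the agonist. Luciferase activity was measured 24 h later by kit assay.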

[7] = biological target: T1, Peroxisome proliferator-activated receptor gamma (Mus musculus); experiment: Transactivation of PPARgamma in mouse C2C12 cells assessed as increase in GLUT-4 mediated 2-NBDG uptake at 10 uM after 2 to 8 hrs by fluorescence assay; assay type: cell-based; how it was run: as §1
[8] = species on record: Mus musculus; experiment: Cytotoxicity against mouse C2C12 cells assessed as cell viability at 1 to 20 uM after 4 hrs by MTT assay; assay type: toxicity, cell-based; settings: c2c12, 4 h
How it was run: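 C2C12 myoblasts differentiated to myotubes in DMEM with 1% FBS, changed daily for 4 days, then seeded in 96-well plates. Cells were exposed to test compound for 4 h, with digitonin 100 μg/mL as positive control. MTT reagent was added, then DMSO, and absorbance was read at 565 nm as viability.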

O=C(/C=C/c1ccc(O)cc1)O[C@@H]1[C@@H](O)[C@H](Oc2cc(O)cc(O)c2)O[C@H](CO)[C@H]1O was tested. Which Activity [1] did it give?
Its Activity is “Active”.

For O=C(/C=C/c1ccc(O)cc1)O[C@H]1[C@H](Oc2cc(O)cc(O)c2)O[C@H](CO)[C@@H](O)[C@@H]1O, which Activity [1] is on record?
The Activity was “Active”.

For O=C(OC[C@H]1O[C@@H](Oc2cc(O)cc(O)c2)[C@H](O)[C@@H](O)[C@@H]1O)[C@H]1[C@H](C(=O)OC[C@H]2O[C@@H](Oc3cc(O)cc(O)c3)[C@H](O)[C@@H](O)[C@@H]2O)[C@H](c2ccc(O)cc2)[C@H]1c1ccc(O)cc1, which Activity [1] is on record?
Its Activity is “Active”.

Which Activity [1] does the source give for CC(=O)c1c(O)cc(O)cc1O[C@@H]1O[C@H](COC(=O)/C=C/c2ccc(O)cc2)[C@@H](O)[C@H](O)[C@H]1O here?
Its Activity is “Active”.

O=C(/C=C/c1ccc(O)cc1)O[C@H]1[C@H](O)[C@@H](O)[C@H](Oc2cc(O)cc(O)c2)O[C@@H]1CO was tested. Which Activity [1] did it give?
The Activity was “Active”.

How did the Activity [2] turn out when O=C(OC[C@H]1O[C@@H](Oc2cc(O)cc(O)c2)[C@H](O)[C@@H](O)[C@@H]1O)[C@H]1[C@H](c2ccc(O)cc2)[C@H](C(=O)OC[C@H]2O[C@@H](Oc3cc(O)cc(O)c3)[C@H](O)[C@@H](O)[C@@H]2O)[C@H]1c1ccc(O)cc1 was run?
Its Activity is “Active”.

And the Activity [3]?
Its Activity is “Dose-dependent effect”.

And the Activity [4]?
Its Activity is “Dose-dependent effect”.

And the Activity [5]?
The Activity was “Active”.

What about the Activity [6] of the same compound?
Its Activity is “Active”.

And the Activity [1]?
Its Activity is “Active”.

What about the Activity [7] of the same compound?
The Activity was “Active”.

And the Activity [8]?
The Activity was “Non-Toxic”.

O=C(/C=C/c1ccc(O)cc1)OC[C@H]1O[C@@H](Oc2cc(O)cc(O)c2)[C@H](O)[C@@H](O)[C@@H]1O was tested. Which Activity [1] did it give?
The Activity was “Active”.

Which Activity [1] does the source give for CC(=O)c1c(O)cc(O)cc1O[C@@H]1O[C@H](COC(=O)/C=C\c2ccc(O)cc2)[C@@H](O)[C@H](O)[C@H]1O here?
Its Activity is “Active”.

Which Activity [1] does the source give for O=C(/C=C\c1ccc(O)cc1)O[C@H]1[C@H](Oc2cc(O)cc(O)c2)O[C@H](CO)[C@@H](O)[C@@H]1O here?
The Activity was “Active”.
